Laboratory results: ChEMBL document CHEMBL1123067, “Evaluation of the brain-specific delivery of radioiodinated (iodophenyl)alkyl-substituted amines coupled to a dihydropyridine carrier” (J Med Chem, 1985)

Experiments:
Format in all cases: ADME, organism-based
[1] = system: Rattus norvegicus; assay: Distribution of radioactivity in kidney tissues of Sprague-Dawley rats after 15 min injecton by intravenously; 1.12-2.04; conditions: in vivo, iv, 0.25 h
[2] = system: Rattus norvegicus; assay: Distribution of radioactivity in liver tissues of Sprague-Dawley rats after 5 min injecton by intravenously; 6.76-10.44; conditions: in vivo, iv
[3] = system: Rattus norvegicus; assay: Distribution of radioactivity in liver tissues of Sprague-Dawley rats after 60 min injecton by intravenously; 0.75-1.14; conditions: in vivo, iv, 1 h
[4] = system: Rattus norvegicus; assay: Distribution of radioactivity in kidney tissues of Sprague-Dawley rats after 5 min injecton by intravenously; 13.02-19.07; conditions: in vivo, iv
[5] = system: Rattus norvegicus; assay: Distribution of radioactivity in kidney tissues of Sprague-Dawley rats after 60 min injecton by intravenously; 0.48-0.72; conditions: in vivo, iv, 1 h
[6] = system: Rattus norvegicus; assay: Distribution of radioactivity in liver tissues of Sprague-Dawley rats after 15 min injecton by intravenously; 4.01-4.81; conditions: in vivo, iv, 0.25 h
[7] = system: Rattus norvegicus; assay: Distribution of radioactivity in lung tissues of Sprague-Dawley rats after 15 min injecton by intravenously; 0.4-0.54; conditions: in vivo, iv, 0.25 h
[8] = system: Rattus norvegicus; assay: Distribution of radioactivity in lung tissues of Sprague-Dawley rats after 5 min injecton by intravenously; 0.47-0.56; conditions: in vivo, iv
[9] = system: Rattus norvegicus; assay: Distribution of radioactivity in lung tissues of Sprague-Dawley rats after 60 min injecton by intravenously; 0.3-0.36; conditions: in vivo, iv, 1 h
[10] = system: Rattus norvegicus; assay: Distribution of radioactivity in brain tissues of Sprague-Dawley rats after 60 min injecton by intravenously; 0.02-0.03; conditions: in vivo, iv, 1 h
How it was run: (§1)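 Female Sprague-Dawley rats, 10–12 weeks old (170–200 g), fed ad libitum. The ¹²⁵I-labelled agent was dissolved in minimal Me2SO, diluted with saline to a final 20% Me2SO, filtered (0.22 μm), and injected into a lateral tail vein under ether anaesthesia. Tissues were counted against samples of the injected solution and expressed as % injected dose/g (mean, range). Brain/blood ratio is from the means.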

[11] = system: Rattus norvegicus; assay: Distribution of radioactivity in heart tissues of Sprague-Dawley rats after 60 min injecton by intravenously; 0.19-0.23; conditions: in vivo, iv, 1 h
[12] = system: Rattus norvegicus; assay: Distribution of radioactivity in blood tissues of Sprague-Dawley rats after 60 min injecton by intravenously; 0.25-0.32; conditions: in vivo, iv, 1 h; how it was run: as §1
[13] = system: Rattus norvegicus; assay: Distribution of radioactivity in brain tissues of Sprague-Dawley rats after 15 min injecton by intravenously; 0.03-0.03; conditions: in vivo, iv, 0.25 h; how it was run: as §1
[14] = system: Rattus norvegicus; assay: Distribution of radioactivity in heart tissues of Sprague-Dawley rats after 15 min injecton by intravenously; 0.24-0.28; conditions: in vivo, iv, 0.25 h; how it was run: as §1
[15] = system: Rattus norvegicus; assay: Distribution of radioactivity in blood tissues of Sprague-Dawley rats after 15 min injecton by intravenously; 0.35-0.37; conditions: in vivo, iv, 0.25 h; how it was run: as §1
[16] = system: Rattus norvegicus; assay: Distribution of radioactivity in blood tissues of Sprague-Dawley rats after 5 min injecton by intravenously; 0.34-0.48; conditions: in vivo, iv; how it was run: as §1
[17] = system: Rattus norvegicus; assay: Distribution of radioactivity in heart tissues of Sprague-Dawley rats after 5 min injecton by intravenously; 0.24-0.29; conditions: in vivo, iv
[18] = system: Rattus norvegicus; assay: Distribution of radioactivity in brain tissues of Sprague-Dawley rats after 5 min injecton by intravenously; 0.02-0.03; conditions: in vivo, iv; how it was run: as §1

Distribution [1]: 1.46%
Distribution [2]: 8.03%
Distribution [3]: 0.93%
Distribution [4]: 16.46%
Distribution [5]: 0.56%
Distribution [6]: 4.33%
Distribution [7]: 0.47%
Distribution [8]: 0.47%
Distribution [9]: 0.32%
Distribution [10]: 0.02%
Distribution [11]: 0.2%
Distribution [12]: 0.27%
Distribution [13]: 0.03%
Distribution [14]: 0.26%
Distribution [15]: 0.36%
Distribution [16]: 0.39%
Distribution [17]: 0.25%
Distribution [18]: 0.03%
SMILES: C[n+]1cccc(C(=O)NCCc2ccc([125I])cc2)c1
